Results pooled from the literature.
Lines come from different studies, so protocols differ.
MEP1A: Meprin A subunit alpha (MEP1A, Homo sapiens, UniProt Q16819)
PPO3: PPO3 (Agaricus bisporus, UniProt C7FF04)
PFF0160c: Dihydroorotate dehydrogenase (quinone), mitochondrial (PFF0160c, Plasmodium falciparum, UniProt Q08210)
ARAF: Serine/threonine-protein kinase A-Raf (ARAF, Homo sapiens, UniProt P10398)
PDE5A: cGMP-specific 3',5'-cyclic phosphodiesterase (PDE5A, Homo sapiens, UniProt O76074)
AURKB: Aurora kinase B (AURKB, Homo sapiens, UniProt Q96GD4)
HDAC2: Histone deacetylase 2 (HDAC2, Homo sapiens, UniProt Q92769)
PDE4A: 3',5'-cyclic-AMP phosphodiesterase 4A (PDE4A, Homo sapiens, UniProt P27815)
KDM1A: Lysine-specific histone demethylase 1A (KDM1A, Homo sapiens, UniProt O60341)

SMILES	target	test	conditions	IC50
O=C(CCN(Cc1ccc2c(c1)OCO2)Cc1ccc(Cl)c(O)c1F)NO	MEP1A	enzyme activity, inhibitor	–	0.159 µM
Cc1ccc(C(C)C)cc1NC(=O)COC(=O)/C=C/c1ccc(Cl)cc1	PPO3	enzyme activity, inhibitor	–	16.7 µM
CC(=O)Nc1ccc(N=Nc2c(N)nc(N)nc2N)cc1	PPO3	enzyme activity, inhibitor, absorbance	–	29.8 µM
O=C(CCN(Cc1ccc(Cl)cc1F)Cc1ccc(Cl)c(O)c1F)NO	MEP1A	enzyme activity, inhibitor	–	0.215 µM
Cc1cc(Nc2ccc(C(F)(F)F)cc2)c2ccccc2n1	PFF0160c	enzyme activity, inhibitor	–	0.98 µM
Cc1ccc(COc2ccc3c(c2)NC(=C(C#N)C(=O)c2ccc(Cl)cc2Cl)NC3=O)cc1	Cytoplasmic dynein 1 heavy chain 1 (DYNC1H1, Homo sapiens, UniProt Q14204)	ATPase activity, inhibitor	–	280 µM
Cc1ccc(C(C)C)cc1NC(=O)COC(=O)c1ccc(O)c(O)c1	PPO3	enzyme activity, inhibitor	–	11 µM
Cc1cc(Nc2cccc(Cl)c2)n2nc(CN)nc2n1	PFF0160c	enzyme activity, inhibitor	–	> 10 µM
Cc1[nH]ncc1C(=O)N1CCC(C)(NC(=O)c2c[nH]c(=O)c3ccccc23)C1 (stereo not drawn)	Poly [ADP-ribose] polymerase 1 (PARP1, Homo sapiens, UniProt P09874)	enzyme activity, inhibitor	–	0.794 µM
CN1CCN(c2ccc(Nc3ncc4cc(C#N)c(=O)n(C5CCCC5)c4n3)cc2)CC1	ARAF	enzyme activity, inhibitor	–	0.566 µM
CC(C)(C)N1C(=O)[C@@H]2Cc3c([nH]c4ccccc34)[C@@H](c3cccnc3)N2C1=O	PDE5A	enzyme activity, inhibitor, FP	–	0.18 µM
CNCCc1nc2nc(C)cc(Nc3ccc(Cl)cc3)n2n1	PFF0160c	enzyme activity, inhibitor	–	> 10 µM
COc1ccc(N=Nc2c(N)nc(N)nc2Cl)cc1	PPO3	enzyme activity, inhibitor, absorbance	–	28 µM
Cc1ccc(C(C)C)cc1NC(=O)COC(=O)/C=C/c1ccccc1O	PPO3	enzyme activity, inhibitor	–	1.81 µM
CCN1C(=O)[C@@H]2Cc3c([nH]c4ccccc34)[C@@H](c3ccc(OC)c(OC)c3)N2C1=O	PDE5A	enzyme activity, inhibitor, FP	–	13.7 µM
Cc1cc(Nc2ccc(C(F)(F)F)cc2)n2nc(OCCN(C)C)nc2n1	PFF0160c	enzyme activity, inhibitor	–	> 10 µM
O=C(Nc1c[nH]nc1-c1nc2cc(CN3CCOCC3)ccc2[nH]1)NC1CC1	AURKB	enzyme activity, inhibitor, mobility shift	–	0.0023 µM
CCCON(Cc1ccc(C(=O)NO)cc1)C(=O)Nc1ccccc1	HDAC2	enzyme activity, inhibitor, fluorescence	–	1.42 µM
CC(C)C[C@H]1CC(=O)N[C@@H](C)C(=O)N[C@@H](CCCCCC(=O)O)C(=O)N[C@@H](Cc2c[nH]c3ccccc23)C(=O)N1	HDAC2	enzyme activity, inhibitor	–	0.2 µM
C[S+]([O-])c1ccc(-c2nc(-c3ccncc3)c(-c3ccc(F)cc3)[nH]2)cc1 (stereo not drawn)	ARAF	enzyme activity, inhibitor	lysate	> 10 µM
CCC[C@H](NC(=O)C1CN(C)C1)c1ncc(-c2cc3ccccc3nc2OC)[nH]1	HDAC2	enzyme activity, inhibitor, fluorescence	–	0.75 µM

SMILES	target	test	conditions	IC50
Cc1cc(Nc2ccc(S(F)(F)(F)(F)F)cc2)n2nc(OCCN(C)C)nc2n1	PFF0160c	enzyme activity, inhibitor	–	> 10 µM
COc1ccc([C@@H]2CN(C(=O)[C@@H](O)CO)C[C@@]2(C)[C@@H](C)O)cc1OC1CN(c2ccc(C)cn2)C1	PDE4A	enzyme activity, inhibitor	–	9e-05 µM
COc1ccc([C@@H]2c3[nH]c4ccccc4c3C[C@H]3C(=O)N(c4ccc(Cl)cc4)C(=O)N23)cc1OC	PDE5A	enzyme activity, inhibitor, FP	–	5.36 µM
Cc1cnc(-c2ccc(-c3ccc(NC(=O)Nc4c(F)cc(F)cc4F)cc3F)c3c2C(=O)NC3)[nH]1	Cytoplasmic tyrosine-protein kinase BMX (BMX, Homo sapiens, UniProt P51813)	enzyme activity, inhibitor	–	0.0144 µM
O=C(Nc1ccn(Cc2ccc(O)cc2C(F)(F)F)n1)c1c(F)cccc1F	Sodium channel protein type 9 subunit alpha (SCN9A, Homo sapiens, UniProt Q15858)	ion current, inhibitor	–	> 10 µM
CCN1C(=O)[C@H]2Cc3c([nH]c4ccccc34)[C@@H](c3cccnc3)N2C1=O	PDE5A	enzyme activity, inhibitor, FP	–	0.14 µM
C[C@@H]1Cc2ccccc2N1C(=O)NCCCCN(C)[C@@H]1Cc2cccc3[nH]c(=O)n(c23)C1	5-hydroxytryptamine receptor 2A (HTR2A, Homo sapiens, UniProt P28223)	ligand displacement, radioligand	–	3.7 µM
CCCSc1nc(Sc2nnnn2C)c2nnn(CCc3cccs3)c2n1	KDM1A	enzyme activity, inhibitor, fluorescence	–	0.339 µM
CNCCOc1nc2nc(C)cc(Nc3cccc(Cl)c3)n2n1	PFF0160c	enzyme activity, inhibitor	–	> 10 µM
O=C1Nc2ccc(I)cc2/C1=C/c1cc(Br)c(O)c(Br)c1	ARAF	enzyme activity, inhibitor, radiometric	–	0.0154 µM
COC(=O)[C@H]1Cc2c([nH]c3ccccc23)[C@H](c2ccc(OC)c(OC)c2)N1C(=O)CCl	PDE5A	enzyme activity, inhibitor, FP	–	> 10 µM
CCOCc1nc(O)c(-c2nnc(Cc3ccc(Cl)cn3)o2)c(O)c1-c1c(OC)cccc1OC	Cannabinoid receptor 1 (CNR1, Homo sapiens, UniProt P21554)	ligand displacement, radioligand	–	> 30 µM
Cc1cc(Nc2ccc(Cl)cc2)n2nc(CN)nc2n1	PFF0160c	enzyme activity, inhibitor	–	> 10 µM
CCCCc1ccc(-c2ccc(-c3cc(C(=O)O)c4cccc([N+](=O)[O-])c4n3)o2)cc1	Eukaryotic initiation factor 4A-I (EIF4A1, Homo sapiens, UniProt P60842)	ATPase activity, inhibitor, absorbance	–	27.5 µM
Cc1cc(Nc2cccc(Cl)c2)n2nc(OCCN(C)C)nc2n1	PFF0160c	enzyme activity, inhibitor	–	> 10 µM
Nc1nc(N)c(N=Nc2ccccc2[N+](=O)[O-])c(N)n1	PPO3	enzyme activity, inhibitor, absorbance	–	34.1 µM
CC(=O)N[C@@H](CC(=O)O)C(=O)N[C@@H](CCC(=O)O)C(=O)N[C@H](C(=O)N[C@H](C=O)CC(=O)O)C(C)C	Caspase-6 (CASP6, Homo sapiens, UniProt P55212)	enzyme activity, inhibitor	–	0.0232 µM
COc1ccc(C2=NN(C3CCCCCC3)C(=O)[C@@H]3CC=CC[C@H]23)cc1-c1ccc(C(N)=O)cc1 (relative stereo)	PDE4A	enzyme activity, inhibitor	–	0.251 µM
CC(C)(C)n1nc(-c2cnc3cc(OC4CC4)ccc3c2)c(C(N)=O)c1N	AURKB	cell-free assay, inhibitor	–	> 10 µM
Cc1cc(Nc2cccc(Cl)c2)n2nc(CC3CC3)nc2n1	PFF0160c	enzyme activity, inhibitor	–	> 10 µM
CCCSc1nc(Sc2nc3ccccc3s2)c2nnn(CCO)c2n1	KDM1A	enzyme activity, inhibitor, fluorescence	–	0.847 µM
